Screening data (PubChem BioAssay)
Most compounds without a hit are left out; they make up all but 3% or so of the library.
S1P1 ag-PAM – activates or potentiates agonism at human S1P1 receptor | P21453 | S1P1 CRE-bla cells, forskolin, beta-lactamase FRET, potentiator mode; S1P1 agonist co-added at EC20, 2 nM; 100% = saturating reference agonist, 0% = basal | activation, % at 9.5 µM | 56,000 compounds, 0.57% hits;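 active = activation above a cutoff set at the mean activation of all tested compounds plus 3 SD, cut at about 54% in these data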;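 note: forskolin at 4 µM as EC80 and the EC20 agonist is SEW2871; 100% = SEW2871 at its EC100 plus forskolin at EC80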
HTR1A agonist – agonists of human 5-HT1a serotonin receptor. P08908. CHO 5-HT1a Ga15 NFAT-bla reporter, FRET ratio; 0% basal, 100% maximal reference agonist. activation, % at 10 µM. 65,000 compounds, 0.56% hits;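 active = activation above the screen-wide mean activation plus 3 SD, cut at about 19% in these data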;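 note: 0% = DMSO wells and 100% = 5-CT at EC100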
S1P3 agonist – agonists of human S1P3 receptor; Q99500; S1P3 NFAT-BLA reporter cells, agonism, FRET ratio; relative to 1 µM S1P, basal subtracted; activation, % at 4.5 µM; 60,000 compounds, 0.1% hits;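 active = activation above the screen-wide mean plus 3 SD, cut at about 4.5% in these data, passing the limit was not always enough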
Target sequence (Q99500 whole entry, looked up): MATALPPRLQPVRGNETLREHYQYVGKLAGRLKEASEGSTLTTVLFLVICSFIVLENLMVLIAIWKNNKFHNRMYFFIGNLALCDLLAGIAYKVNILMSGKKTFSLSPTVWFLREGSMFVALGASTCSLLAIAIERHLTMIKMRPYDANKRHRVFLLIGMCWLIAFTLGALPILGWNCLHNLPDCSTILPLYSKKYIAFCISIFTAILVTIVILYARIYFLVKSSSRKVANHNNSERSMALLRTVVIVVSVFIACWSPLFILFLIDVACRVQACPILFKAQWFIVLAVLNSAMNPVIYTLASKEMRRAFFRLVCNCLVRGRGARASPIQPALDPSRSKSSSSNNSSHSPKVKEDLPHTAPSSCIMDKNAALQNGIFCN
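Benchmarks: high control 1 µM S1P / System: stable CHO line with human S1P3, Gα16, NFAT-BLA reporter / Dosing: single compound concentration, 4.5 µM final / Timing: 4 h compound at 37 °C, 2 h substrate at RT / Measured by: FRET β-lactamase substrate fluorescence, excitation 405 nm, 460/535 nm emission ratio, background-subtracted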
5HT1a antag – 5-HT1a (human) receptor antagonism. inhibition, % at 10 µM. P08908. 62,000 compounds, 0.68% hits. CHO 5-HT1a Ga15 NFAT-bla reporter, antagonist mode;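 active = inhibition above the mean of all tested compounds plus 3 SD, cut at about 43% in these data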;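 note: receptor stimulated by 5-CT agonist at 100 nM near EC80; beta-lactamase reporter measured by ratiometric fluorescence of a cleavable substrate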
5HT1E antag – blocks the human 5-HT1E serotonin receptor; inhibition, % at 6 µM; CHO 5-HT1E Ga15 NFAT-bla reporter, FRET, antagonist; P28566; 65,000 compounds, 0.99% hits; AID 571;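 active = inhibition above a set limit, the mean inhibition across every tested compound plus 3 SD, cut at about 29% in these data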;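 note: signal is the 460 over 535 nm emission ratio of beta-lactamase substrate; 0% = agonist plus DMSO wells and 100% = wells without agonist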
HTR1E agonist – 5-HT1E (human) receptor agonism. activation, % at 6 µM. CHO 5-HT1E Ga15 NFAT-bla reporter, FRET; 0% DMSO wells, 100% control agonist wells. 65,000 compounds, 0.69% hits. P28566. AID 574;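 active = activation above a set limit, the screen-wide mean activation plus 3 SD, cut at about 8.5% in these data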;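 note: 100% = positive control agonist at 1 µM giving full maximal response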
* marks the source's active call; other numbers are inactive results; . = not tested or not shown.

SMILES	S1P1 ag-PAM	HTR1A agonist	S1P3 agonist	5HT1a antag	5HT1E antag	HTR1E agonist
Clc1ccc(C(c2nnnn2C2CCCC2)N2CCSCC2)cc1 (configuration not stated)	18	-1	-1	50*	20	0
CCOc1ccccc1CNC(=O)C1CCN(C(=O)c2sccc2-n2cccc2)CC1	-6	0	0	-2	-10	1
CN1CCN(c2nc(-c3ccccc3)c3cc(Cl)ccc3n2)CC1	-41	30*	13	-30	0	8
CCCc1cc(=O)[nH]c(SCC(=O)c2cc(C)n(C(C)COC)c2C)n1 (configuration not stated)	6	0	0	-4	-9	-1
Cc1cc(N2CCOCC2)nc(SCC(=O)c2ccccc2)n1	.	2	.	-6	2	0
COc1cccc(C2C(C(=O)c3cccs3)=C(O)C(=O)N2CCCn2ccnc2)c1OC (configuration not stated)	.	1	-1	4	9	2
CC(C)(C)OC(=O)N[C@@H](Cc1ccccc1)c1nnc(S(=O)(=O)Cc2cccc(F)c2)o1	70*	-3	-1	67*	46*	1
Cc1cc(OCC(=O)Nc2ccc3c(c2)OCCO3)ccc1Cl	4	-3	-1	9	-3	0
N#Cc1nc(COc2ccc(Cl)cc2)oc1NCc1ccc2c(c1)OCO2	.	-1	.	52*	3	-1
CCSc1nnc(NC(=O)C2Cc3ccccc3CN2C(=O)c2ccco2)s1 (configuration not stated)	13	-1	0	4	-3	0
CCOC(=O)N1CCN(C(=O)C2COc3ccccc3O2)CC1 (configuration not stated)	.	-1	.	-2	-2	3
O=C1CCC(=O)N1CN(Cc1ccco1)CN1C(=O)CCC1=O	-22	-1	-1	.	9	0
Cc1ccc(-c2nnn(CC(=O)N(c3ccc(F)cc3)C(C(=O)NC3CCCC3)c3ccco3)n2)o1 (configuration not stated)	-7	0	0	16	16	0
COc1cc(OC)cc(C(=O)Nc2ccc(-n3cnnn3)c(C)c2)c1	15	-5	0	17	22	36*
COCCCNC(=O)c1c(N)n(/N=C/c2cccnc2)c2nc3ccccc3nc12	-16	7	-2	.	-1	0
CCOC(=O)N1CCN(C2=Nc3cccc4cccc2c34)CC1	1	71*	0	-23	3	1
CN(C)CCCN1c2ccccc2Sc2ccccc21	4	-1	-1	.	-9	4
CCOCCn1c(=O)c2c(nc3n2CCN3c2ccccc2)n(C)c1=O	-12	-1	-1	-20	4	1
c1ccc(-c2csc3nnc(SCc4ccc5c(c4)OCO5)n23)cc1	-21	-3	0	2	29*	1
CCOc1ccc(Nc2cc(C)nc(-n3nc(C)cc3C)n2)cc1	-44	-4	0	52*	80*	1
COCCn1c(C)cc(C(=O)CSc2nc3ccccc3o2)c1C	66*	1	0	-5	-1	0
Cc1cccc(NC(=O)Nc2ccc(C#N)cc2)n1	68	-1	-2	83*	32*	0
CCCCOC(=O)c1[nH]c2c(c1C)C(=O)CC(c1cc(OC)c(OC)c(OC)c1)C2 (configuration not stated)	134*	1	-1	25	15	0
Cn1c(C(=O)N2CCCc3ccccc32)cc2sccc21	86*	-2	1	2	-3	-1
O=C1CCCN1CCCNc1ncnc2c1[nH]c1ccc(Cl)cc12	-31	0	0	-4	35*	0
SMILES	S1P1 ag-PAM	HTR1A agonist	S1P3 agonist	5HT1a antag	5HT1E antag	HTR1E agonist
Cc1cc(NC(=O)C2CC2)ncc1NC(=O)C12CC3CC(CC(C3)C1)C2	.	-1	.	3	6	0
COc1ccccc1N1CCN(Cc2ccc(Br)o2)CC1	-3	-1	-1	10	-2	6
Fc1ccccc1COc1ccc(/C=N/n2cnnc2)cc1	88*	-4	-1	-16	8	-1
COc1cc(-c2nnc(CSc3nnc4nc(C)cc(C)n34)o2)cc(OC)c1OC	-2	0	1	6	-8	0
CC(=O)c1cccc(NC(=O)Nc2ccc3c(c2)N(C)C(=O)CS3)c1	.	0	.	9	7	0
COc1ccc2c(c1)C(=O)N(c1ccccc1OC)C(=O)C2(C)C	3	-1	0	-1	10	0
COc1cccc(NC(=O)CSc2nc3n[nH]c(C)c3c(=N)n2-c2cccc(OC)c2)c1	-10	2	0	-11	33*	1
O=S(=O)(/C=C/c1ccccc1)Nc1ccc2c(c1)OCO2	7	1	-5	.	11	0
COc1ccccc1Oc1ccc2c(c1)C(=O)N(c1ccc(O)cc1)C2=O	112*	-3	-1	-1	-3	1
COc1ccccc1N1CCN(C(c2ccc(C)cc2)c2nnnn2C(C)C)CC1 (configuration not stated)	-31	-3	-1	31	-1	0
CCn1c(=O)c(C(=O)CN2CCCc3ccccc32)c(N)n(Cc2ccccc2)c1=O	-22	-1	-1	20	2	1
N=c1sc2ccccc2n1-c1ccccc1	.	3	.	-7	25	25*
CCOc1ccc(C(=O)OCC(=O)NCc2ccco2)cc1OCC	-29	-6	0	5	8	0
O=C(O)C1CCCCC1C(=O)NCCc1ccncc1 (configuration not stated)	-20	-4	0	1	0	-1
Cc1ccc(-n2c(=O)c(C#N)cc3c(=O)n4ccccc4nc32)cc1	-11	30*	4	-25	-6	8
COc1cccc(NC(=O)N2CCN(c3cccc(C)c3)C(C)C2)c1 (configuration not stated)	7	-2	0	15	3	0
COc1cccc(C2C=C(c3cccs3)Nc3ncnn32)c1OC (configuration not stated)	9	-4	-1	26	30*	0
COc1ccc(OC)c(-c2csc(N(Cc3ccco3)C(=O)c3cccs3)n2)c1	22	5	-2	43*	2	2
N=c1n(CCN2CCOCC2)c2ccccc2n1CC(O)COc1ccccc1 (configuration not stated)	-27	-1	0	1	0	0
COc1ccc(N2C(=O)C3CCCN3C2c2cccc(OC)c2OC)cc1 (configuration not stated)	-11	101*	-1	1	4	0
O=C(Nc1nnc(-c2ccccc2Cl)o1)c1cccnc1	10	3	0	7	8	0
